The text below walks through data of ChEMBL document CHEMBL4765453, “Phenanthrolinic analogs of quinolones show antibacterial activity against M. tuberculosis” (Eur J Med Chem, 2020).

Values after ≈ are worked out from the molar mass of the structure shown.

Common to all, as to assay type: functional
Settings in all cases: time 7 day

The subject of experiment [1] is Mycobacterium tuberculosis. Put plainly: Antitubercular activity against FQ resistant Mycobacterium tuberculosis H37Rv harboring gyrA Gly-88-Cys mutant measured after 7 days by resazurin microtiter assay. The procedure, abridged: (§1)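 Resazurin microtiter assay with two-fold drug dilutions in complete 7H9 broth. Exponential-phase cells are diluted to a final OD600 of 0.005 in 7H9 without Tween. Incubation is 7 days at 37°C, then 0.01% resazurin is added and plates are held 24 h more. MIC is the lowest concentration preventing the blue-to-pink change. Each MIC is determined three times in duplicate experiments.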
For orientation: The colour change of resazurin is a common sign of viable cells or microbes.

The subject of experiment [2] is Mycobacterium tuberculosis. Put plainly: Antitubercular activity against FQ resistant Mycobacterium tuberculosis H37Rv harboring gyrA Ser-91-Pro mutant measured after 7 days by resazurin microtiter assay. The procedure, abridged:
as §1

The subject of experiment [3] is Mycobacterium tuberculosis. Kind of experiment: Antitubercular activity against FQ resistant Mycobacterium tuberculosis H37Rv harboring gyrA Asp-94-Gly mutant measured after 7 days by resazurin microtiter assay. The procedure, abridged:
as §1

Experiment [4] deals with Mycobacterium tuberculosis. Kind of experiment: Antitubercular activity against FQ resistant Mycobacterium tuberculosis H37Rv harboring gyrA Ala-90-Val/gyrB Glu-540-Val mutant measured after 7 days by resazurin microtiter assay. The procedure, abridged:
as §1

For experiment [5], the system named is Mycobacterium tuberculosis. Put plainly: Antitubercular activity against FQ resistant Mycobacterium tuberculosis H37Rv harboring gyrA Ala-90-Val mutant measured after 7 days by resazurin microtiter assay. The procedure, abridged: as §1
Experiment [6] deals with Mycobacterium tuberculosis. Kind of experiment: Antitubercular activity against FQ resistant Mycobacterium tuberculosis H37Rv harboring gyrA Asp-94-Gly/gyrB Asp-500-Asn mutant measured after 7 days by resazurin microtiter assay. Put shortly: as §1

Take `Cn1cc(C(=O)O)c(=O)c2cc([N+](=O)[O-])c3cccnc3c21`: the MIC90 came out at 2.64 µM (≈ 0.79 µg/mL) in experiment [1]; 5.28 µM (≈ 1.58 µg/mL) in experiment [2]; 2.64 µM (≈ 0.79 µg/mL) in experiment [3]; 5.28 µM (≈ 1.58 µg/mL) in experiment [4]; 5.28 µM (≈ 1.58 µg/mL) in experiment [5]; 5.28 µM (≈ 1.58 µg/mL) in experiment [6].
As for `CCOC(=O)c1cn(C)c2c(cc([N+](=O)[O-])c3cccnc32)c1=O`, the MIC90 in experiment [1] is more than 50 µM; in experiment [2], more than 50 µM; in experiment [3], 1.21 µM (≈ 0.396 µg/mL); in experiment [4] it was more than 50 µM; in experiment [5], more than 50 µM; in experiment [6], more than 50 µM.
Turning to `CCn1cc(C(=O)O)c(=O)c2cc([N+](=O)[O-])c3cccnc3c21`, the MIC90 in experiment [1] was 11.68 µM (≈ 3.66 µg/mL); in experiment [2], 11.68 µM (≈ 3.66 µg/mL); in experiment [3], 2.99 µM (≈ 0.937 µg/mL); in experiment [4] it was 11.68 µM (≈ 3.66 µg/mL); in experiment [5], 11.68 µM (≈ 3.66 µg/mL); in experiment [6], 5.84 µM (≈ 1.83 µg/mL).
Take `CCOC(=O)c1cn(CC)c2c(cc([N+](=O)[O-])c3cccnc32)c1=O`: the MIC90 in experiment [1] is more than 50 µM; in experiment [2] it was more than 50 µM; in experiment [3] it was 4.99 µM (≈ 1.7 µg/mL); in experiment [4] it was more than 50 µM; in experiment [5] it was more than 50 µM; in experiment [6] it was more than 50 µM.
Turning to `COc1c(N2C[C@@H]3CCCN[C@@H]3C2)c(F)cc2c(=O)c(C(=O)O)cn(C3CC3)c12` [MOXIFLOXACIN], the MIC90 in experiment [1] stood at 6.16 µM (≈ 2.47 µg/mL); in experiment [2], 6.16 µM (≈ 2.47 µg/mL); in experiment [3], 3.08 µM (≈ 1.24 µg/mL); in experiment [4], 6.16 µM (≈ 2.47 µg/mL); in experiment [5] it was 3.08 µM (≈ 1.24 µg/mL); in experiment [6], 6.16 µM (≈ 2.47 µg/mL).
Regarding `CCn1cc(C(=O)O)c(=O)c2ccc(C)nc21` [NALIDIXIC ACID], the MIC90 in experiment [1], in experiment [2], in experiment [3], in experiment [4], in experiment [5] and in experiment [6] was more than 50 µM in each case.
For `CC1COc2c(N3CCN(C)CC3)c(F)cc3c(=O)c(C(=O)O)cn1c23` (configuration not stated) [OFLOXACIN], the MIC90 in experiment [1] was found to be 27.6 µM (≈ 9.97 µg/mL); in experiment [2], 27.6 µM (≈ 9.97 µg/mL); in experiment [3] it was 13.8 µM (≈ 4.99 µg/mL); in experiment [4] it was 27.6 µM (≈ 9.97 µg/mL); in experiment [5], 13.8 µM (≈ 4.99 µg/mL); in experiment [6], 27.6 µM (≈ 9.97 µg/mL).

What is called MIC90 is the lowest concentration that inhibits either 90% of growth or 90% of the strains tested, depending on the study.
